# Assay results reported in ChEMBL document CHEMBL1153007, “Mono and bis-6-arylbenzimidazo[1,2-c]quinazolines: a new class of antimicrobial agents” (2009).
# Experiments:
# Streptococcus pyogenes [1] = assay: Antibacterial activity against Streptococcus pyogenes at 1000 ug/ml after 24 hrs by agar diffusion method; type: functional; details: read-out: IZ
# Outline: (§1)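 Cup-plate agar diffusion on nutrient agar. Cultures grown overnight in NA broth at 37 °C and swabbed onto plates. Test solution at 1000 μg/ml added to 6 mm bores. Plates incubated at 37 °C for 24 h; zone of inhibition measured. Ampicillin plate as standard; one-way ANOVA at p ≤ 0.05.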
# Candida albicans [2] = assay: Antifungal activity against Candida albicans at 1000 ug/ml after 72 hrs by agar diffusion method; type: functional; details: read-out: IZ
# Outline: (§2)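 Strains grown and maintained on Sabouraud glucose agar. Test solution at 1000 µg/ml placed in bores cut in the agar. Plates incubated at 26 °C for 72 h, then the zone of inhibition around each bore was measured. Ketoconazole plates as standard; one-way ANOVA at p ≤ 0.05.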
# Staphylococcus aureus [3] = assay: Antibacterial activity against Staphylococcus aureus at 1000 ug/ml after 24 hrs by agar diffusion method; type: functional; details: read-out: IZ; outline: as §1
# Escherichia coli [4] = assay: Antibacterial activity against Escherichia coli at 1000 ug/ml after 24 hrs by agar diffusion method; type: functional; details: read-out: IZ; outline: as §1
# Trichoderma viride [5] = assay: Antifungal activity against Trichoderma viride at 1000 ug/ml after 72 hrs by agar diffusion method; type: functional; details: read-out: IZ; outline: as §2
# Klebsiella pneumoniae [6] = assay: Antibacterial activity against Klebsiella pneumoniae at 1000 ug/ml after 24 hrs by agar diffusion method; type: functional; details: read-out: IZ; outline: as §1
# Aspergillus niger [7] = assay: Antifungal activity against Aspergillus niger at 1000 ug/ml after 72 hrs by agar diffusion method; type: functional; details: read-out: IZ; outline: as §2
# Bacillus subtilis [8] = assay: Antibacterial activity against Bacillus subtilis at 1000 ug/ml after 24 hrs by agar diffusion method; type: functional; details: read-out: IZ; outline: as §1
# [9] = system: Salmonella enterica subsp. enterica; assay: Antibacterial activity against Salmonella Typhimurium at 1000 ug/ml after 24 hrs by agar diffusion method; type: functional, Salmonella enterica subsp. enterica serovar Typhimurium; details: read-out: IZ; outline: as §1
# Escherichia coli [10] = assay: Antibacterial activity against Escherichia coli after 24 hrs by liquid dilution method; type: functional
# Outline: (§3)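 Liquid dilution in tubes: 1 ml compound solution (stocks 2.5, 5, 10, 15, 20, 25, 30, 35, 40, 45, 50 µg/ml, prepared in appropriate solvent) plus 0.2 ml bacterial inoculum and 3.8 ml sterile water; incubated 24 h, checked for turbidity. MIC taken as lowest concentration with no growth. Ampicillin as reference.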
# Staphylococcus aureus [11] = assay: Antibacterial activity against Staphylococcus aureus after 24 hrs by liquid dilution method; type: functional; outline: as §3
# Klebsiella pneumoniae [12] = assay: Antibacterial activity against Klebsiella pneumoniae after 24 hrs by liquid dilution method; type: functional; outline: as §3
# Candida albicans [13] = assay: Antifungal activity against Candida albicans after 72 hrs by liquid dilution method; type: functional
# Outline: (§4)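 Liquid dilution in tubes: 1 ml compound solution (stocks 2.5–50 µg/ml, prepared in appropriate solvent) plus 0.2 ml fungal inoculum and 3.8 ml sterile water; checked for turbidity. MIC taken as lowest concentration with no visible growth. Ketoconazole as reference.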
# Streptococcus pyogenes [14] = assay: Antibacterial activity against Streptococcus pyogenes after 24 hrs by liquid dilution method; type: functional; outline: as §3
# Trichoderma viride [15] = assay: Antifungal activity against Trichoderma viride after 24 hrs by liquid dilution method
# Aspergillus niger [16] = assay: Antifungal activity against Aspergillus niger after 24 hrs by liquid dilution method
# Bacillus subtilis [17] = assay: Antibacterial activity against Bacillus subtilis after 24 hrs by liquid dilution method; type: functional; outline: as §3
# [18] = system: Salmonella enterica subsp. enterica; assay: Antibacterial activity against Salmonella Typhimurium after 24 hrs by liquid dilution method; type: functional, Salmonella enterica subsp. enterica serovar Typhimurium; outline: as §3
# Trichoderma viride [19] = assay: Antifungal activity against Trichoderma viride after 72 hrs by liquid dilution method; type: functional; outline: as §4
# Aspergillus niger [20] = assay: Antifungal activity against Aspergillus niger after 72 hrs by liquid dilution method; type: functional; outline: as §4
MIC (Escherichia coli [10]) [µg/mL],MIC (Staphylococcus aureus [11]) [µg/mL],MIC (Klebsiella pneumoniae [12]) [µg/mL],MIC (Candida albicans [13]) [µg/mL],MIC (Streptococcus pyogenes [14]) [µg/mL],MIC (Trichoderma viride [15]) [µg/mL],MIC (Aspergillus niger [16]) [µg/mL],MIC (Bacillus subtilis [17]) [µg/mL],MIC [18] [µg/mL],MIC (Trichoderma viride [19]) [µg/mL],SMILES,zone of inhibition at 1000 µg/mL (Streptococcus pyogenes [1]) [mm],zone of inhibition at 1000 µg/mL (Candida albicans [2]) [mm],zone of inhibition at 1000 µg/mL (Staphylococcus aureus [3]) [mm],zone of inhibition at 1000 µg/mL (Escherichia coli [4]) [mm],zone of inhibition at 1000 µg/mL (Trichoderma viride [5]) [mm],zone of inhibition at 1000 µg/mL (Klebsiella pneumoniae [6]) [mm],zone of inhibition at 1000 µg/mL (Aspergillus niger [7]) [mm],zone of inhibition at 1000 µg/mL (Bacillus subtilis [8]) [mm],zone of inhibition at 1000 µg/mL [9] [mm],MIC (Aspergillus niger [20]) [µg/mL]
,,,,,,,,,,c1coc(-c2nc3ccccc3c3nc4ccccc4n23)c1,18,11,25,20,6,12,13,21,15,
,,,,,,,,,,c1c[nH]c(-c2nc3ccccc3c3nc4ccccc4n23)c1,13,9,22,18,9,12,11,18,14,
5,2.5,5,5,10,10,2.5,15,5,,c1cc(-c2nc3ccccc3c3nc4ccccc4n23)nc(-c2nc3ccccc3c3nc4ccccc4n23)c1,50,50,52,50,45,49,50,45,46,
,,,,,,,,,,c1ccc(-c2nc3ccccc3c3nc4ccccc4n23)c(-c2nc3ccccc3c3nc4ccccc4n23)c1,15,13,18,20,13,15,16,14,12,
,,,,,,,,,,c1cc(-c2nc3ccccc3c3nc4ccccc4n23)cc(-c2nc3ccccc3c3nc4ccccc4n23)c1,15,15,21,19,12,18,18,18,15,
,,,,,,,,,,c1ccc2c(c1)nc(-c1ccc(-c3nc4ccccc4c4nc5ccccc5n34)cc1)n1c3ccccc3nc21,18,16,25,21,13,18,21,19,14,
,,,,,,,,,,c1ccc(-c2nc3ccccc3c3nc4ccccc4n23)cc1,13,10,18,18,9,16,10,14,12,
2.5,2.5,5,2.5,5,5,2.5,10,5,,c1ccc2c(c1)nc(-c1ccc(-c3nc4ccccc4c4nc5ccccc5n34)s1)n1c3ccccc3nc21,52,51,55,51,48,50,55,50,46,
10,5,15,15,10,,5,15,15,10,c1csc(-c2nc3ccccc3c3nc4ccccc4n23)c1,50,48,51,50,46,36,51,45,40,
15,10,20,15,15,,10,20,20,15,c1ccc(-c2nc3ccccc3c3nc4ccccc4n23)nc1,49,48,50,51,45,35,49,42,38,

SMILES,MIC (Escherichia coli [10]) [µg/mL],MIC (Staphylococcus aureus [11]) [µg/mL],MIC (Klebsiella pneumoniae [12]) [µg/mL],MIC (Candida albicans [13]) [µg/mL],MIC (Streptococcus pyogenes [14]) [µg/mL],MIC (Trichoderma viride [15]) [µg/mL],MIC (Aspergillus niger [16]) [µg/mL],MIC (Bacillus subtilis [17]) [µg/mL],MIC [18] [µg/mL],MIC (Trichoderma viride [19]) [µg/mL],zone of inhibition at 1000 µg/mL (Streptococcus pyogenes [1]) [mm],zone of inhibition at 1000 µg/mL (Candida albicans [2]) [mm],zone of inhibition at 1000 µg/mL (Staphylococcus aureus [3]) [mm],zone of inhibition at 1000 µg/mL (Escherichia coli [4]) [mm],zone of inhibition at 1000 µg/mL (Trichoderma viride [5]) [mm],zone of inhibition at 1000 µg/mL (Klebsiella pneumoniae [6]) [mm],zone of inhibition at 1000 µg/mL (Aspergillus niger [7]) [mm],zone of inhibition at 1000 µg/mL (Bacillus subtilis [8]) [mm],zone of inhibition at 1000 µg/mL [9] [mm],MIC (Aspergillus niger [20]) [µg/mL]
CC1(C)S[C@@H]2[C@H](NC(=O)[C@H](N)c3ccccc3)C(=O)N2[C@H]1C(=O)O [AMPICILLIN],15,10,10,,25,,,20,10,,35,,48,40,,45,,39,45,
CC(=O)N1CCN(c2ccc(OCC3COC(Cn4ccnc4)(c4ccc(Cl)cc4Cl)O3)cc2)CC1 (centres undefined) [KETOCONAZOLE],,,,25,,20,,,,,,40,,,41,,45,,,15
